PKD1 inh: blocks activity of human protein kinase D1 | Q15139 | PKD1 kinase fluorescence polarization assay | inhibition, % (concentration not given with the values) | 200,000 compounds, 0.056% hits
Wee1 degr inh: inhibitors of human Wee1 degradation | P30291 | HeLa Luc-Wee1K328M stability, luciferase luminescence; 100% = proteasome inhibitor MG132 effect | reporter increase, % at 5 µM | 220,000 compounds, 1.2% hits | AID 1321;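 active = activation above the mean of all tested compounds plus 3 SD, set per screening run, cut at about 8.8% in these data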;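 note: cells exposed to compound for 20 h before luminescence read; 0% = DMSO alone and 100% = MG132 at 30 µM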
L major viab: reduces viability of Leishmania major promastigotes; inhibition, % at 10 µM; AID 1063; resazurin fluorescence viability; 200,000 compounds, 9% hits;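 note: promastigotes grown with compound for 44 hours at 28 °C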
Arbovirus inh: arbovirus infection inhibition; arbovirus infection cell-based antiviral screen; inhibition, % at 10 µM; 200,000 compounds, 0.37% hits; AID 1251; in the data active = inhibition above about 30%
CHOP inhibitor: blocks CHOP induction under ER stress; CHO-K1 CHOP-promoter luciferase, tunicamycin-induced, 15-18 h; inhibition, % at 10 µM; 220,000 compounds, 3.8% hits; AID 2732;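 active = compounds that reduced the stress-induced luciferase reporter signal by more than about 70% of percent inhibition, limit read from the data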;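 note: 0% = tunicamycin plus vehicle and 100% = wells without tunicamycin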
Rad51 HR inh: Rad51 (human) homologous recombination inhibition; Q06609; hRad51 DNA strand exchange, fluorescence dequenching; inhibition, % at 10 µM; 200,000 compounds, 0.085% hits; AID 1385;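 active = inhibition above 40% at the single screening dose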;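 note: 0% = DMSO control wells and 100% = blanks with heterologous ssDNA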
Target sequence (Q06609 whole entry, looked up): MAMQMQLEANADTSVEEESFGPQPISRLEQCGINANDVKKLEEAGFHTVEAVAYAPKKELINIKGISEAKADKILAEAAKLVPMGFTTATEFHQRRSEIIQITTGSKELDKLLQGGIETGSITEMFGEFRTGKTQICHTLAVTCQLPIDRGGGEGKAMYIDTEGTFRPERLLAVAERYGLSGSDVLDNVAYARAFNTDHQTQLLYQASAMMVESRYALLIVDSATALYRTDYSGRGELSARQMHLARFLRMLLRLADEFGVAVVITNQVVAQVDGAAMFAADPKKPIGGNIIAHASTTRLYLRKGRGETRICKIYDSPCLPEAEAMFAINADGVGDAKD
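Material: human Rad51–ssDNA filaments; Probe or stimulus: labelled 47-mer dsDNA for strand exchange; Doses: single 10 µM dose; Incubation: 37 °C 15-min filament assembly, 30-min compound preincubation, 15-min exchange; Technique: FRET fluorescence dequenching, excitation 485 nm, emission 520 nm; Measure: Fluorescence-based percent inhibition, control- and blank-normalised; Benchmarks: plate control and blank wells.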
* = called active by the depositor; . = not tested or not shown. A selection: hits, their analogues and other compounds. The true share with any hit is near 12%. Cut-off read from the data, not from the text of the source, unless noted: active = inhibition above about 50%; inactive = the rest.

SMILES	PKD1 inh	Wee1 degr inh	L major viab	Arbovirus inh	CHOP inhibitor	Rad51 HR inh
Cc1ccc(S(=O)(=O)NCC23C=CC(O2)C2C(=O)N(c4ccccc4)C(=O)C23)cc1 (stereo unspecified)	-5.4	-3.0	3.0	0.0	8.0	5.7
Cc1cccc(NC(=S)NC(=O)CCc2ccccc2)c1C	-8.6	-2.5	-9.6	13.2	74.8*	0.9
Cc1ccc(-c2nnc(Nc3ccccc3)o2)cc1	-8.5	-3.5	4.1	-5.5	83.6*	1.9
CCCn1c2c(c(=N)c3c1CCC3)CCCC2	-1.5	2.6	99.8*	-4.0	-21.1	-1.1
COc1ccc(CNC(=O)CNS(=O)(=O)c2ccc(Cl)cc2)cc1	-12.9	-1.2	-3.6	3.6	-9.3	.
CCOC(=O)/C(C#N)=C/c1ccc(OCC(=O)Nc2ccc(OC)cc2)c(OC)c1	-0.2	-0.2	-2.7	7.7	7.0	0.5
Cc1ccc2nc(N3CCN(S(=O)(=O)c4ccc(C)c(Cl)c4)CC3)c(C#N)cc2c1	-9.7	0.3	24.0	16.1	32.7	.
COc1ccc(N2CCN(S(=O)(=O)c3cc(C)ccc3OC)CC2)cc1	-5.7	2.5	48.6	3.8	21.1	.
COc1ccc(C(=O)/C=C/Sc2nc3ccccc3o2)cc1	.	1.7	.	.	82.4*	0.7
CCn1nc([N+](=O)[O-])c2c(-c3nc4ccccc4o3)c(N)n(CCCOC)c2c1=O	2.9	1.4	-3.2	-3.7	65.0	3.7
C=C1c2ccccc2NC(=S)N1Cc1ccc2c(c1)OCO2	-2.0	8.7	6.4	-8.7	-3.5	-1.5
CCc1nc2ccccc2c(C(=O)OCC(=O)Nc2ccc(S(=O)(=O)N3CCOCC3)cc2)c1C	-6.9	-4.3	21.3	-3.6	74.4*	.
Cc1nc(-c2ccccn2)nc(N2CCOCC2)c1Cl	.	10.2*	.	.	-5.9	-3.0
Cc1ccc(C(=O)Nc2ccc3cn[nH]c3c2)cc1S(=O)(=O)N1CCCCC1	4.2	-0.6	50.3*	-17.5	36.7	-3.9
CN(CCNC(=O)c1cc2c(=O)n(C)c3ccccc3c2n1C)Cc1ccccc1	6.2	0.1	68.8*	-10.1	26.4	-4.7
O=C1CN(C(=O)c2cc3ccccc3oc2=O)C(c2ccccc2)c2cc(F)ccc2N1 (stereo unspecified)	-7.8	-2.7	-3.3	-5.3	-7.6	.
CCSc1ccccc1C(=O)NC1CCCCC1	1.7	0.8	-2.2	6.0	28.3	8.0
OCCN(CCO)CC(O)COc1ccc(C23CC4CC(CC(C4)C2)C3)cc1 (stereo unspecified)	0.9	-0.3	100.3*	-40.3	26.9	6.5
N#CC(C#N)=C1C=CC=CN1/C(=C\c1ccco1)C(=O)c1ccccc1	12.3	7.1	45.7	-32.2	110.2*	-3.5
CCCC(C)c1nnc(NC(=O)c2cc(C(=O)OC)cc([N+](=O)[O-])c2)s1 (stereo unspecified)	-6.0	1.5	96.8*	12.2	51.1	-1.9
CN1/C(=C\C(=O)c2ccccc2Cl)c2ccccc2CC1(C)C	-7.4	-1.8	70.3*	22.8	47.0	6.7
O=C(NCc1ccc2c(c1)OCO2)c1ccc(CSCc2ccc(Cl)cc2)o1	-4.3	-0.6	50.5*	-11.3	44.0	14.1
Brc1ccc2c(c1)C(c1ccc(N3CCOCC3)cc1)=NNC(c1cccs1)=N2	-6.7	-0.1	78.2*	-5.1	26.8	-2.5
OCCCc1nc2ccccc2n1CCOc1ccccc1	1.0	-0.6	1.3	5.2	12.0	-2.5
CCCc1cc(=O)[nH]c(SCC(=O)N2CCN(S(=O)(=O)c3ccc(Cl)cc3)CC2)n1	-3.7	0.9	66.6*	-1.9	-1.8	2.7
SMILES	PKD1 inh	Wee1 degr inh	L major viab	Arbovirus inh	CHOP inhibitor	Rad51 HR inh
Cc1cccc(C)c1NC(=O)C[N+](C)(C)C	.	.	.	.	-8.0	.
COc1ccc(C2=NOC(c3nnc(-c4ccccc4)o3)C2)cc1 (stereo unspecified)	.	.	.	.	.	8.1
O=C(c1ccco1)N1CCN(S(=O)(=O)c2cccs2)CC1	-0.6	5.0	-1.0	6.9	1.8	10.7
CN(C)CCN=Cc1c(O)n(Cc2ccc3c(c2)OCO3)c(=O)c2ccccc12	-3.1	0.0	73.7*	14.9	5.8	-23.0
O=[N+]([O-])c1ccccc1OCCCN1CCOCC1	2.7	0.2	41.8	0.6	-13.4	6.7
COc1ccc(OC)c(-c2nc(CN3CCCCC3c3cccnc3)c(C)o2)c1 (stereo unspecified)	-0.7	-0.2	7.8	3.4	-0.1	8.1
O=C(NC(=S)Nc1ccc(Br)cn1)c1cncc(Br)c1	0.3	2.8	-4.9	4.0	80.6*	-4.0
COC(=O)c1cc(Br)ccc1-c1ccc(/C=N/n2nnnc2N)o1	1.9	-1.0	-4.4	0.5	45.5	3.7
COc1ccc2cc3cc(C(=O)NCCN4CCc5ccccc5C4)oc3nc2c1	4.4	3.4	98.9*	-12.3	23.7	-6.8
O=C(CSc1nnnn1-c1ccc2c(c1)OCCO2)Nc1nc2c(s1)CCCC2	1.2	-2.1	6.2	1.1	86.9*	-7.7
Cc1cccc(C)c1NC(=O)NC1(C(=O)N2CCOCC2)CCCCC1	4.5	-0.2	-6.5	0.6	5.6	-20.5
CCN(CC)S(=O)(=O)c1ccc(Cl)c(C(=O)OC)c1	-5.5	-1.7	61.1*	1.2	40.7	-4.6
Cc1ccc(S(=O)(=O)N/N=C/c2ccc(OS(=O)(=O)c3ccc(C)c([N+](=O)[O-])c3)cc2)cc1	-4.1	3.7	9.4	1.5	79.9*	1.4
Cc1cc(N/N=C/c2cccc(F)c2)nc(NCc2ccccc2)n1	.	-1.4	.	.	-25.1	.
O=C(Cc1ccc(-n2c(=O)c3ccccc3n(Cc3ccccc3F)c2=O)cc1)NCC1CCCO1 (stereo unspecified)	-5.3	-0.1	99.1*	-5.5	26.5	3.0
CC1(/[N+]([O-])=C/c2ccccc2F)CCCCC1=O (stereo unspecified)	-4.1	2.1	-3.9	10.4	4.0	4.8
CC1Cc2ccccc2N1C(=O)C1CCN(S(=O)(=O)Cc2ccccc2)CC1 (stereo unspecified)	2.4	-2.2	54.2*	-4.2	37.9	-4.9
COc1ccccc1/C=C/C(=O)NNC(=O)c1cccs1	-3.1	0.1	2.0	-7.1	-12.0	-4.1
C=CCNC(=O)c1c2c(nc3ccccc13)-c1ccccc1CC2	7.8	0.6	0.3	13.6	-21.6	10.5
Cc1sc2ncn(CC(=O)NCC3COc4ccccc4O3)c(=O)c2c1S(=O)(=O)N1CCCCC1 (stereo unspecified)	-0.3	-2.4	4.1	1.7	6.1	.
Cc1ccc(NC(=O)CN(C)C(=O)c2ccc(Cl)c([N+](=O)[O-])c2)cc1	-6.7	-2.9	-2.5	-8.4	-12.8	-10.1
COc1ccc(CC2(CO)CCN(Cc3cnn(C)c3C)CC2)cc1	-10.8	0.1	-3.6	-3.3	28.3	28.3
O=C1SC(SCc2ccccc2Cl)=N/C1=C\c1ccc(C(=O)O)cc1	1.5	-2.8	-10.6	-5.6	82.0*	-9.9

High-throughput results: PubChem, several laboratories
